Laboratory results reported in ChEMBL document CHEMBL2434954, “Novel 6β-acylaminomorphinans with analgesic activity” (Eur J Med Chem, 2013).
Activity calls are given as the source filed them.

Experiments:
Mus musculus [1] = assay: Analgesic activity in sc dosed CD1 mouse assessed as increase in pain threshold by tail flick method; type: functional
Method in brief: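 Male CD-1 mice (25-35 g), radiant heat tail-flick. Baseline 2.0-3.0 s, mean of two trials. Cumulative s.c. dosing, tested 30 min after dose, groups n=10, two independent assays. Analgesia defined quantally as doubling or more of baseline latency.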

[2] = molecular target: T1, Delta-type opioid receptor (Mus musculus, UniProt P32300); assay: Displacement of [125I]-BNtxA from mouse cloned delta opioid receptor expressed in CHO cells after 90 mins; type: cell-based
T1 sequence (P32300 whole entry): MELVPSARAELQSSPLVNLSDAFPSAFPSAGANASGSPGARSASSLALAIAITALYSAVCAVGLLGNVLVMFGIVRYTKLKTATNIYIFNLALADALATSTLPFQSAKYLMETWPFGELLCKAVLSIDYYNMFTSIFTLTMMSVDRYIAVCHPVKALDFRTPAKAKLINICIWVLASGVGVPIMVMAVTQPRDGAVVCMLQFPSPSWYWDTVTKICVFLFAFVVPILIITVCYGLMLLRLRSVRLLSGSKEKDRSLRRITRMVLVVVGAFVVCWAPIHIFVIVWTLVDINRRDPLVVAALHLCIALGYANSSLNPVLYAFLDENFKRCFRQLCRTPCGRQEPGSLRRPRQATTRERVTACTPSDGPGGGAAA
Method in brief: (§1)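 CHO membranes stably expressing cloned mouse MOR-1, DOR-1 or KOR-1 (30-40 μg/mL protein), competition against 0.1 nM 125I-BNtxA. Incubation 90 min at 25°C in 50 mM potassium phosphate pH 7.4, with 5 mM MgSO4 for MOR-1 only. Nonspecific binding with 8 μM levallorphan. Ki from IC50. Mean ± SEM, at least three replicates.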

[3] = molecular target: T2, Kappa-type opioid receptor (Mus musculus, UniProt P33534); assay: Displacement of [125I]-BNtxA from mouse cloned kappa opioid receptor expressed in CHO cells after 90 mins; type: cell-based; method in brief: as §1
T2 sequence (P33534 whole entry): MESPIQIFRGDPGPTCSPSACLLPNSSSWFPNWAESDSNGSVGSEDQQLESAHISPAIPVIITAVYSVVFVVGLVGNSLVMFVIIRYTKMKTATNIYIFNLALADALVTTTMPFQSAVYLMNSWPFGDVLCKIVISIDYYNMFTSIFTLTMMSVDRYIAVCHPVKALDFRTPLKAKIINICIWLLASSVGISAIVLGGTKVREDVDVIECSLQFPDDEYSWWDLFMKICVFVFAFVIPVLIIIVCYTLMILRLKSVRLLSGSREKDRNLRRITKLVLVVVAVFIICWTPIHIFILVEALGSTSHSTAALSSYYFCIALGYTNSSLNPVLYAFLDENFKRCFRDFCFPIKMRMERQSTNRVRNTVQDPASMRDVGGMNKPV

Mu-type opioid receptor [4] = molecular target: T3, Mu-type opioid receptor (Mus musculus, UniProt P42866); assay: Displacement of [125I]-BNtxA from mouse cloned mu opioid receptor expressed in CHO cells after 90 mins; type: cell-based; method in brief: as §1
T3 sequence (P42866 whole entry): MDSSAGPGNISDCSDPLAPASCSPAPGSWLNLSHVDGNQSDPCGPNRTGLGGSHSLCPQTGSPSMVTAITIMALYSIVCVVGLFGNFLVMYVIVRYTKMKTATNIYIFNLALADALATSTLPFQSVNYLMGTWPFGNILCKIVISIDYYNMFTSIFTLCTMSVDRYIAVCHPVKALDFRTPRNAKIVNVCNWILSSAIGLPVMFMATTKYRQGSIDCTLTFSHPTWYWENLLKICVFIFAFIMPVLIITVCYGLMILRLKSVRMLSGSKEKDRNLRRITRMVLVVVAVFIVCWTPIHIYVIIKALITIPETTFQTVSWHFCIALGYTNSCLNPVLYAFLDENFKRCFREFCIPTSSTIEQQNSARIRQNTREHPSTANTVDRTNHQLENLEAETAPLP

Mus musculus [5] = species on record: Mus musculus; assay: Selectivity ratio of Ki for mouse cloned kappa opioid receptor to Ki for mouse cloned mu opioid receptor
Mus musculus [6] = assay: Toxicity in CD1 mouse assessed as respiratory depression at 24 mg/kg, sc measured after 15 to 35 mins; type: organism-based; parameters: dose 24 mg/kg, route subcutaneous; settings: in vivo
Method in brief: (§2)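 Awake, freely moving adult male CD1 mice, pulse oximeter breath rate after 30 min habituation. 5-s average breath rate every 5 min. Baseline over 25 min before s.c. injection, then recorded from 15 min post-injection for 35 min. Groups n=3, saline control. Values given as percent of baseline.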

Mus musculus [7] = species on record: Mus musculus; assay: Selectivity ratio of EC50 for mouse cloned delta opioid receptor to EC50 for mouse cloned mu opioid receptor by [35S]GTPgammaS binding assay; type: functional
Mus musculus [8] = species on record: Mus musculus; assay: Selectivity ratio of EC50 for mouse cloned kappa opioid receptor to EC50 for mouse cloned mu opioid receptor by [35S]GTPgammaS binding assay; type: functional
[9] = molecular target: Mu-type opioid receptor (Mus musculus) (UniProt P42866); assay: Agonist activity at mouse cloned mu opioid receptor expressed in CHO cells after 60 mins by [35S]GTPgammaS binding assay relative to DAMGO; type: functional, cell-based
Sequence of Mu-type opioid receptor (Mus musculus) (P42866 whole entry): as above
Method in brief: (§3)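 Membranes from transfected cells incubated with agonist 60 min at 30°C in 50 mM Tris-HCl pH 7.4, 3 mM MgCl2, 0.2 mM EGTA, 10 mM NaCl, with 0.05 nM [35S]GTPγS and GDP. Filtration on glass-fibre filters, scintillation counting. Basal binding with GDP and no drug. […] Mean ± SEM, three assays in triplicate.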

[10] = molecular target: Delta-type opioid receptor (Mus musculus) (UniProt P32300); assay: Agonist activity at mouse cloned delta opioid receptor expressed in CHO cells after 60 mins by [35S]GTPgammaS binding assay relative to DPDPE; type: functional, cell-based; method in brief: as §3
Sequence of Delta-type opioid receptor (Mus musculus) (P32300 whole entry): as the sequence (P32300 whole entry) above

[11] = molecular target: Kappa-type opioid receptor (Mus musculus) (UniProt P33534); assay: Agonist activity at mouse cloned kappa opioid receptor expressed in CHO cells at 100 nM after 60 mins by [35S]GTPgammaS binding assay relative to U50488H; type: functional, cell-based; method in brief: as §3
Sequence of Kappa-type opioid receptor (Mus musculus) (P33534 whole entry): as the sequence (P33534 whole entry) above

[12] = molecular target: T1, Delta-type opioid receptor; assay: Agonist activity at mouse cloned delta opioid receptor expressed in CHO cells after 60 mins by [35S]GTPgammaS binding assay; type: functional, cell-based
Method in brief: (§4)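 Membranes from transfected cells incubated with agonist 60 min at 30°C in 50 mM Tris-HCl pH 7.4, 3 mM MgCl2, 0.2 mM EGTA, 10 mM NaCl, with 0.05 nM [35S]GTPγS and GDP. Filtration on glass-fibre filters, scintillation counting. Basal binding with GDP and no drug. Mean ± SEM, three assays in triplicate.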

[13] = molecular target: T2, Kappa-type opioid receptor; assay: Agonist activity at mouse cloned kappa opioid receptor expressed in CHO cells after 60 mins by [35S]GTPgammaS binding assay; type: functional, cell-based; method in brief: as §3
Mu-type opioid receptor [14] = molecular target: T3, Mu-type opioid receptor; assay: Agonist activity at mouse cloned mu opioid receptor expressed in CHO cells after 60 mins by [35S]GTPgammaS binding assay; type: functional, cell-based; method in brief: as §4
Mus musculus [15] = assay: Analgesic activity in sc dosed CD1 mouse assessed as increase in pain threshold by tail flick method in presence of kappa opioid receptor antagonist norBNI; type: functional, organism-based
Method in brief: (§5)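 Tail-flick test in CD1 mice (n=6 per group) given agonist 5 mg/kg s.c. alone or with antagonist s.c.: norBNI 10 mg/kg or β-FNA 40 mg/kg 24 h before, NTI 20 mg/kg 15 min before. Latency read 30 min after agonist. Two independent replications; ANOVA with Bonferroni test (p < 0.05).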

Mus musculus [16] = assay: Analgesic activity in sc dosed CD1 mouse assessed as increase in pain threshold by tail flick method in presence of delta opioid receptor antagonist […]; type: functional, organism-based; method in brief: as §5
Mus musculus [17] = assay: Analgesic activity in sc dosed CD1 mouse assessed as increase in pain threshold by tail flick method in presence of mu opioid receptor antagonist beta-FNA; type: functional, organism-based; method in brief: as §5
Mus musculus [18] = species on record: Mus musculus; assay: Selectivity ratio of Ki for mouse cloned delta opioid receptor to Ki for mouse cloned mu opioid receptor
Mus musculus [19] = assay: Toxicity in CD1 mouse assessed as respiratory depression at 20 mg/kg, sc measured after 15 to 35 mins; type: organism-based; parameters: dose 20 mg/kg, route subcutaneous; settings: in vivo; method in brief: as §2

| SMILES | ED50 (Mus musculus [1]) [mg/kg] | Ki [2] [nM] | Ki [3] [nM] | Ki (Mu-type opioid receptor [4]) [nM] | also measured |
| --- | --- | --- | --- | --- | --- |
| CN1CC[C@]23c4c5ccc(O)c4O[C@H]2[C@H](NC(=O)/C=C/c2cccc([N+](=O)[O-])c2)C=C[C@H]3[C@H]1C5 | > 10 | 5.15 | 0.81 | 0.12 |  |
| COc1ccc2c3c1O[C@H]1[C@H](NC(=O)/C=C/c4ccc(Cl)cc4)C=C[C@H]4[C@@H](C2)N(C)CC[C@@]341 | > 10 | > 100 | > 100 | 3.81 |  |
| CN1CC[C@]23c4c5ccc(O)c4O[C@H]2[C@H](NC(=O)/C=C/c2ccc(C(F)(F)F)cc2)C=C[C@H]3[C@H]1C5 | > 10 | 14.5 | 10.5 | 0.19 | Ratio Ki (Mus musculus [5]): 55.4 |
| CN1CC[C@]23c4c5ccc(O)c4O[C@H]2[C@H](NC(=O)/C=C/c2ccccc2)C=C[C@H]3[C@H]1C5 | 3.13 | 10.3 | 2.9 | 0.1 | Activity (Mus musculus [6]): Non-toxic; Ratio EC50 (Mus musculus [7]): 4; Ratio EC50 (Mus musculus [8]): 25; Efficacy [9]: 95.3%; Efficacy [10]: 102%; Efficacy [11]: 106%; EC50 [12]: 9.1 nM; EC50 [13]: 36.5 nM; EC50 (Mu-type opioid receptor [14]): 1.38 nM; Activity (Mus musculus [15]): Active; Activity (Mus musculus [16]): inactive; Activity (Mus musculus [17]): inactive; Ratio Ki (Mus musculus [18]): 103 |
| COc1ccc(/C=C/C(=O)N[C@@H]2C=C[C@H]3[C@H]4Cc5ccc(OC)c6c5[C@@]3(CCN4C)[C@H]2O6)cc1 | > 10 | > 100 | > 100 | 25.2 |  |
| COc1ccc(/C=C/C(=O)N[C@@H]2C=C[C@H]3[C@H]4Cc5ccc(O)c6c5[C@@]3(CCN4C)[C@H]2O6)cc1 | > 10 | 15.3 | 5.43 | 0.74 |  |
| COc1ccc2c3c1O[C@H]1[C@H](NC(=O)/C=C/c4ccc(C(F)(F)F)cc4)C=C[C@H]4[C@@H](C2)N(C)CC[C@@]341 | > 10 | > 100 | > 100 | 5.44 |  |
| COc1ccc2c3c1O[C@H]1[C@H](NC(=O)/C=C/c4ccccc4)C=C[C@H]4[C@@H](C2)N(C)CC[C@@]341 | > 10 | > 100 | > 100 | 4.73 |  |
| CN1CC[C@]23c4c5ccc(O)c4O[C@H]2[C@@H](O)C=C[C@H]3[C@H]1C5 [MORPHINE] | 4.96 |  |  |  | Activity (Mus musculus [19]): Toxic |
| COc1ccc2c3c1O[C@H]1[C@H](NC(=O)/C=C/c4cccc([N+](=O)[O-])c4)C=C[C@H]4[C@@H](C2)N(C)CC[C@@]341 | > 10 | > 100 | > 100 | 3.74 |  |
| CN1CC[C@]23c4c5ccc(O)c4O[C@H]2[C@H](NC(=O)/C=C/c2ccc(Cl)cc2)C=C[C@H]3[C@H]1C5 | > 10 | 9.38 | 1.97 | 0.15 |  |
